Results: PubChem BioAssay AID720508 (The Scripps Research Institute Molecular Screening Center, 2013)
In all, about 370,000 compounds went through this assay and about 500 (0.14%) were called active. This excerpt belongs to a sample that is enriched for actives. A number with no mark means an inactive call.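 The calls were made as follows: active = inhibition above the mean of compounds falling within the control limits plus 3 SD of them (cut at about 14% in these data); inactive = the rest.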

biological target: Fibrinogen beta chain (Homo sapiens) (UniProt P02675); assay: inhibitors of Tn7 peptide binding to fibrin DD(E), primary screen, biochemical, fluorescence polarization, human fibrin, Tn7 probe (AID 720508); details: FP displacement of FITC-Tn7 peptide from fibrin DD(E); at 8.3 µM; hits give high values; 0% = median of compound wells per plate;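 also: 0% = plate median of compound wells and 100% = 10 µM Aha-Tn7 peptide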
Sequence (P02675 whole entry, looked up): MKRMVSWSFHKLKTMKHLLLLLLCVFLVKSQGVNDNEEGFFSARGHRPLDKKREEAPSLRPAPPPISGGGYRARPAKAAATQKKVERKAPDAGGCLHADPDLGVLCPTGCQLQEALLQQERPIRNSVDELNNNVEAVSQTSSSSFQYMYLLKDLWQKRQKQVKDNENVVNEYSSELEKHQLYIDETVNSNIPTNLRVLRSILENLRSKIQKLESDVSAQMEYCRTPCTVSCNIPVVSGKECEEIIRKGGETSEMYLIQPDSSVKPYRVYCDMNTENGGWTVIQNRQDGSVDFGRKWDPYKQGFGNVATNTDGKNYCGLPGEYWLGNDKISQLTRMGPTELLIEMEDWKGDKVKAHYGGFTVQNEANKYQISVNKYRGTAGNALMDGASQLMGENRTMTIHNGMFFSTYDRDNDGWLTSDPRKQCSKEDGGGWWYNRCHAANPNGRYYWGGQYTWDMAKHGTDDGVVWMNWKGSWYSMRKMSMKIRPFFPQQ
Method in brief: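 Measure: % inhibition scaled between sample-field median and high-control FP; Test system: human fibrin DD(E); Quantity: 2 µM final DD(E) protein; Doses: one dose, 8.3 µM nominal; Schedule: compound with protein 10 min, then 3 h after probe, room temperature; Detection: fluorescence polarization; Medium: Tris buffer with calcium and detergent, pH 7.8.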

Compared with `CSC1=NC2(C)CCCCC2C12C=CC(=O)C=C2` (stereo unspecified), `CC1CCCCC12NC(=O)N(CC(=O)OCc1c(F)cccc1Cl)C2=O` (stereo unspecified) is lower in inhibition: 6.72% for the first, 5.49% for the second.

First: CC(OC(=O)CN1C(=O)COc2ccccc21)C(=O)NCc1ccc(F)cc1 (stereo unspecified)
Second: Cc1ccccc1CCNC(=O)C1CCC(=O)N(Cc2ccc(Cl)cc2)C1 (stereo unspecified)
The inhibition of the first is lower: -2.52% for the first, 7.94% for the second.

Going from `CN(Cc1ccccc1)CC(O)COc1ccc(CNCc2cc3ccccc3s2)cc1` (stereo unspecified) to `CCc1nn(-c2cc(Oc3cccc4ccccc34)nc(-c3ccccc3)n2)c(N)c1C#N`, the inhibition falls from 5.14% to 4.4%.

Going from `Cc1cc(C(=O)OC(C)C(=O)NC2CCCCC2C)c(C)o1` (stereo unspecified) to `O=C(COC(=O)c1cc([N+](=O)[O-])ccc1NCc1ccccc1)NC1CCCCC1`, the inhibition rises from -2.98% to -0.23%.

First: CCO/N=C(/C)c1c(O)cc(-c2ccccc2)n(-c2ccccc2)c1=O
Second: O=C(N=C1SC2CS(=O)(=O)CC2N1Cc1ccccc1)c1ccccc1 (stereo unspecified)
The inhibition of the first is lower: 0.3% for the first, 8.78% for the second.

Compared with `COCCCNC(=O)Cc1ccc(-n2c(C)nc3cccnc32)cc1`, `COCCNC(=O)CSc1nc2c(n1-c1ccccc1)CCCC2` is lower in inhibition: 1.6% for the first, -3.74% for the second.

Going from `O=C(NNS(=O)(=O)c1ccc(F)cc1)c1ccc([N+](=O)[O-])cc1Cl` to `Cc1ccc(S(=O)(=O)c2c[nH]c3ccc(Cl)cc3c2=O)cc1`, the inhibition falls from 1.43% to -0.42%.

Compared with `CC(C)(C)OC(=O)N1CCC(C(=O)Nc2cccc(C(=O)NCCc3ccccc3)c2)CC1`, `CCNC(=O)c1cccc(NC(=O)C2CC(=O)N(CCc3ccccc3)C2)c1` (stereo unspecified) is higher in inhibition: -2.62% for the first, 8.78% for the second.

First: COc1ccc(C(=O)OCC(=O)NCC2CCCO2)cc1[N+](=O)[O-] (stereo unspecified)
Second: CC(C)CNC(=O)COC(=O)/C=C/c1ccccc1[N+](=O)[O-]
The inhibition of the first is lower: 2.02% for the first, 2.51% for the second.

First: COCCn1c(N)c(NCc2ccccc2)c(=O)[nH]c1=O
Second: CC(C)CC(=O)c1c[nH]c(C(=O)NCc2ccccc2)c1
The inhibition of the first is higher: 8.37% for the first, -1.06% for the second.

First: Nc1ccc2nc3c(=O)[nH]c(=S)[nH]c3nc2c1
Second: CCN(CC)CCCC(C)n1c2nc(=O)[nH]c(=O)c-2nc2cc(Cl)ccc21 (stereo unspecified)
The inhibition of the first is higher: 7.86% for the first, -7.28% for the second.

Going from `CN(C)CCNC(=O)C(C(=O)c1ccccc1)n1ccccc1=O` (stereo unspecified) to `CCC(C)[C@H](NC(=O)N1c2ccccc2NC(=O)[C@@H]1C(C)C)C(=O)N[C@@H](Cc1ccccc1)C(=O)O` (stereo partly specified), the inhibition falls from 8.86% to -4.14%.

First: Cc1ccc(-c2nc(-c3cccnc3)sc2CC(=O)Nc2ccc(C)c(Cl)c2)cc1
Second: Cc1ccc(NC(=O)CN(C)C(=O)c2ccc(Cl)c(S(=O)(=O)NCc3ccco3)c2)cc1
The inhibition of the first is lower: -4.07% for the first, -3.83% for the second.

Going from `CSCCNC(=O)c1ccc2nc(Cc3ccccc3F)oc2c1` to `O=C(NCc1cccnc1)Nc1ccccc1F`, the inhibition falls from -0.81% to -2.21%.

Compared with `COC(=O)[C@H](C(C)C)N1CCc2nnn(Cc3ccc(C)cc3)c2-c2ccccc2S1(=O)=O`, `COc1ccc(S(=O)(=O)N2CCN(C(C)C(=O)Nc3ccc(C(C)C)cc3)CC2)cc1` (stereo unspecified) is lower in inhibition: 5.12% for the first, 2.11% for the second.

First: O=C(COC(=O)c1ccc(O)cc1)Nc1nccs1
Second: CC(=O)c1ccc(NC(=O)CCNS(=O)(=O)c2cc(Br)cnc2N)cc1
The inhibition of the first is higher: 6.41% for the first, 1.85% for the second.

First: O=C1C(=O)N(CCCN2CCOCC2)C(c2ccc([N+](=O)[O-])cc2)/C1=C(\O)c1ccc2c(c1)OCCO2 (stereo unspecified)
Second: COc1ccc(C(=O)N(C)Cc2ccc(OC)c(OC)c2OC)cc1S(=O)(=O)N1CCOCC1
The inhibition of the first is higher: -0.14% for the first, -8.78% for the second.

Going from `O=S(=O)(c1cccc(-c2nnc(SC(F)F)n2-c2ccccc2)c1)N1CCCCC1` to `O=C(Cn1cnc2ccccc2c1=O)Nc1cccc(S(=O)(=O)N2CCCCC2)c1`, the inhibition falls from 3.4% to -0.43%.

Going from `O=C(OCC(=O)N1CCN(C(=O)c2ccco2)CC1)c1ccccc1Cc1ccccc1` to `C=C(C)C#CC(Cc1ccccc1)N(CC1CC1)/C(N)=N/C(=O)OCc1ccccc1` (stereo unspecified), the inhibition rises from -2.57% to 1.85%.

Going from `Cc1cccc(C)c1Nc1c(-c2ccccc2O)nc2ncccn12` to `Cc1ccccc1-c1csc(C(O)c2cccc(Cl)c2)n1` (stereo unspecified), the inhibition falls from 2.35% to -0.35%.

First: Cc1cc(Nc2cccc(F)c2)n2ncnc2n1
Second: COc1ccc(-c2csc(C(O)c3cccc(Cl)c3)n2)cn1 (stereo unspecified)
The inhibition of the first is higher: -2.61% for the first, -9.22% for the second.

Compared with `COc1ccc(/C=C2\CCCC3C2=NN(C(=O)c2scnc2C)C3c2ccc(OC)cc2)cc1` (stereo unspecified), `Cc1cccc(NC(=O)c2ccc(S(=O)(=O)N(C)CC3CCCO3)cc2)c1C` (stereo unspecified) is lower in inhibition: 2.65% for the first, -10% for the second.

Compared with `CC(C)=CCCC1(C)C=Cc2c(ccc3c2[nH]c2cc(O)c(C)cc23)O1` (stereo unspecified), `Cc1cc2occ(CC(=O)NNC(=O)c3ccccc3F)c2cc1C` is higher in inhibition: -5.67% for the first, -1.71% for the second.

Compared with `CC(C)C[C@H]1CNC(=S)N1C[C@H]1CCCN1C[C@H](Cc1ccc(O)cc1)N1C[C@H](Cc2ccc(O)cc2)N(CC2CCCCC2)C1=S`, `CCc1nc2c(OCCC3CCCCC3)cccn2c1N(C)C(=O)c1ccco1` is higher in inhibition: -3.09% for the first, -2.4% for the second.

Compared with `Cc1cc(C)c2nc3nc(C)cc(C)c3c(N)c2c1`, `Nc1nc2n(n1)C(c1ccco1)CC(c1ccc(Cl)c(Cl)c1)N2` (stereo unspecified) is lower in inhibition: 3.42% for the first, -5.38% for the second.

Going from `COc1ccc(S(=O)(=O)N2CCOCC2)cc1NC(=O)CSc1nnc(NC2CC2)s1` to `Cc1cc(NC(=O)C(C)SCC(=O)Nc2cccc(S(=O)(=O)N3CCCCCC3)c2)no1` (stereo unspecified), the inhibition rises from -0.34% to 6.6%.

Going from `CCCC1CCC2(CCCN2CCOC(=O)NCc2ccccc2)CC1` (stereo unspecified) to `O=C(NCc1ccccc1)C1CCCN(c2nc3ccsc3c(=O)s2)C1` (stereo unspecified), the inhibition falls from 2.73% to -2.86%.

Going from `COc1ccc(S(=O)(=O)N(C)CC(=O)N2CCCC2)cc1Cl` to `O=C(COC(=O)CCOc1ccccc1)Nc1cc(S(=O)(=O)N2CCCCC2)ccc1Cl`, the inhibition rises from -5.85% to 3.01%.

Going from `CSCC[C@H](NC(=O)NCc1cccs1)C(=O)O` to `CC(=O)c1cc(-c2ccccc2)n(CCC(=O)NC2CCCCCC2)c1C`, the inhibition falls from 1.72% to -2.95%.

Going from `NC(=O)c1ccc(N2CCCC2)nc1` to `O=C(CSc1nncn1-c1cccnc1)N1CCOCC1`, the inhibition falls from 2.52% to -3.73%.

Going from `Cc1c(C(=O)O)nnn1-c1nonc1N` to `Cc1cc(=O)[nH]c2nnnn12`, the inhibition falls from 1.32% to -1.23%.

First: CCC(=O)N1CCN=C1SCc1ccc(F)cc1
Second: CC(=O)Nc1ccc(CN2CCN(Cc3ccc(F)c(F)c3)C(CCO)C2)cc1 (stereo unspecified)
The inhibition of the first is higher: 1.78% for the first, 0.97% for the second.

Going from `Cc1nnc(SCC(=O)Nc2ncc3c(n2)CC(C)(C)CC3=O)s1` to `C=CCn1c(COc2ccc(F)cc2)nnc1SCC(=O)Nc1cccc(S(N)(=O)=O)c1`, the inhibition falls from 3.19% to 2.08%.

Going from `COc1cc2c(cc1OC)CC1(CCCCC1)N=C2` to `O=C(NCCCN1CCCCC1)C1CCCN(c2ncnc3c2nc2n3CCCCC2)C1` (stereo unspecified), the inhibition falls from 3.18% to -0.83%.

Compared with `O=c1o[nH]c(-c2ccccc2)c1N=Nc1c(F)cccc1Cl`, `O=C(Cn1cnc2ccccc2c1=O)NNC(=O)c1ccccc1F` is lower in inhibition: 1.8% for the first, -3.62% for the second.

First: COc1ccc(N=C2C=CC(=O)O2)cc1
Second: CC1(C)CC(=O)C(C2c3ccccc3S(=O)(=O)c3ccccc32)C(=O)C1
The inhibition of the first is lower: -2.28% for the first, 2.44% for the second.

Going from `CN(CC(=O)Nc1ccc(F)c(F)c1F)C(=O)C1CC(=O)N(C2CCCC2)C1` (stereo unspecified) to `O=S1(=O)CC(N2CCN(Cc3ccccc3F)CC2)CN1Cc1cn(Cc2cccc(C(F)(F)F)c2)nn1` (stereo unspecified), the inhibition rises from 0.71% to 1.27%.

Going from `COC(=O)CSc1snnc1-c1ccc(Cl)c(Cl)c1` to `O=C(c1c(Cl)cccc1Cl)N1CCN(c2cccc3[nH]ccc23)CC1`, the inhibition rises from -4.58% to 2.06%.

Going from `Cc1nn(C(C)(C)C)c(OC(=O)CC(C)C)c1S(=O)(=O)c1ccccc1` to `C=CCN1CCN(c2ccncc2S(=O)(=O)N2CCN(C)CC2)CC1`, the inhibition rises from 1.04% to 7.05%.

Going from `CO[C@H]1[C@@H]2C=CO[C@@H](O[C@H]3O[C@@H](CO)[C@H](O)[C@@H](O)[C@@H]3O)[C@@H]2[C@@]2(CO)O[C@@H]12` to `S=C(NC1CCCCC1)NN1CCOCC1`, the inhibition rises from -5.28% to 4.52%.

With `Oc1ccc2ccc3cccc[n+]3c2c1` the inhibition was 62.8% (active).
With `O=C(COC(=O)c1ccc([N+](=O)[O-])cc1Cl)NC(=O)c1ccccc1` the inhibition was 17.7% (active).
With `O=C(NCc1ccccc1)c1cccc(NC(=O)C2CCCCC2)c1` the inhibition was 15.5% (active).
With `O=C(/C=C/c1ccccc1[N+](=O)[O-])NCC1CCCO1` (stereo unspecified) the inhibition was 14.7% (active).
With `Cc1cc2nc3c(=O)n(Cc4ccccc4)c(=O)[nH]c3nc2cc1N` the inhibition was 25.7% (active).
For `Cc1cc2nc3c(=O)[nH]c(=O)nc-3n(C[C@H](O)[C@H](O)[C@H](O)CO)c2cc1C`, the inhibition was 24.1% (active).
`COc1ccc(S(=O)(=O)c2c[nH]c(=S)[nH]c2=O)cc1Cl` was tested, and the inhibition was 14.8% (active).
`COc1cccc2c1C(=O)c1c(O)c3c(c(O)c1C2=O)CC(O)(C(C)=NNC(=O)c1ccc(Cl)c(Cl)c1)CC3OC1CC(N)C(O)C(C)O1` (stereo unspecified) was tested, and the inhibition was 27% (active).
For `COc1ccc(N=Nc2c(-c3ccc(OC)cc3)[nH]oc2=O)cc1`, the inhibition was 25.7% (active).
In the case of `OC(c1ccccc1)c1nc(-c2cnc3ccccc3c2)cs1` (stereo unspecified), the inhibition is reported as 15.7% (active).
`Cn1c(CC(=O)NNC(=O)c2ccccc2F)nc2ccccc21` was tested, and the inhibition was 14.2% (active).
